Data published in PubChem BioAssay AID1556 (The Scripps Research Institute Molecular Screening Center, 2009).
In all, about 290,000 compounds went through this assay and about 1,300 (0.45%) were called active.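 Rule for the calls: active = inhibition above the mean plus 3 SD of all compounds in the same screening run (cut at about 4.5% in these data); inactive = the rest.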 Shown is part of a subset that was picked to be rich in actives.

System: metallo-beta-lactamase IMP-1 (Pseudomonas aeruginosa)
Assay: inhibition of IMP-1 nitrocefin hydrolysis – biochemical, epi-absorbance readout, Pseudomonas aeruginosa enzyme, primary screen (AID 1556);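 note: 0% = IMP-1 with DMSO and 100% = DMSO wells lacking enzyme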
Conditions: purified IMP-1, nitrocefin hydrolysis, epi-absorbance fluorescence; at 5.6 µM; active compounds read high
Summary of the method: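 Material – recombinant IMP-1 enzyme, purified · Amount – IMP-1 0.2 nM before substrate addition · Medium – HEPES buffer pH 7.1 with ZnSO4 and Brij 35 · Timing – 25 °C, 15 min preincubation, 25 min reaction · Measured by – plate fluorescence quenching by hydrolysis product, ex 480/em 530 nm · Read-out – percent enzyme inhibition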

SMILES	inhibition
O=C(NCCCc1ccccc1)C(=O)NCC1OCCN1S(=O)(=O)c1ccccc1 (centres undefined)	-6.52% (inactive)
O=[N+]([O-])c1cc(Cl)cc(/C=N/NC(=S)Nc2cc(S(=O)(=O)N3CCOCC3)ccc2Cl)c1O	-0.24% (inactive)
O=C1CC(Cc2ccccc2)C(=O)N1c1ccc(Cl)cn1 (centres undefined)	-3.13% (inactive)
COc1ccc(CNC(=O)C(=O)NCC2OCCN2C(=O)c2ccc(OC)cc2)cc1 (centres undefined)	-0.68% (inactive)
COc1cc(-c2cc(C(=O)OCC(=O)Nc3ccc4c(c3)OCO4)c3ccccc3n2)cc(OC)c1OC	-2.57% (inactive)
O=C(/C=C/c1ccco1)Nc1cccc(-c2nc3ccccc3[nH]2)c1	-2.53% (inactive)
CCCCC(=O)Nc1ccccc1N1CCN(c2ccc(F)cc2)CC1	-3.05% (inactive)
O=C(N/N=C/c1cc(Cl)cc([N+](=O)[O-])c1O)C(O)(c1ccccc1)c1ccccc1	-3.33% (inactive)
COc1ccccc1C(=O)N(Cc1ccc(C)o1)C1CCS(=O)(=O)C1 (centres undefined)	-3.51% (inactive)
CC(C)(O)C#Cc1ccc(CN2CCC(CO)(CCc3ccccc3)CC2)cc1	-0.34% (inactive)
COc1ccc(C(CC(=O)c2ccccc2)S(=O)(=O)c2ccccc2)cc1 (centres undefined)	-1.87% (inactive)
COc1cccc(NC(=O)Cn2c3ccccc3c3nc4n(c(=O)c32)CCS4)c1	-2.36% (inactive)
COc1ccc2cc(-c3[nH]ncc3CNCCn3nc(C)cc3C)ccc2c1	-2.54% (inactive)
COc1ccc2c(c1)c1nc3n(c(=O)c1n2CC(=O)Nc1ccccc1)CCS3	-0.04% (inactive)
NC(=O)c1ccc(NC(=O)COC(=O)c2c3c(nc4ccccc24)/C(=C\c2ccc4c(c2)OCO4)CCC3)cc1	19.6% (active)
CC1=C(C(=O)OC2CCCCC2)C(c2ccccc2F)NC(=O)N1 (centres undefined)	-2.31% (inactive)
CC1CCN(C(=O)CCNC(=O)c2ccccc2)CC1	-1.09% (inactive)
CCOC(=O)c1c(C)[nH]c(C(=O)NCCN2CCOCC2)c1C	-0.4% (inactive)
Cc1ccc(C2C3=C(Nc4[nH]n(-c5ccccc5)c(=O)c42)c2ccccc2C3=O)cc1 (centres undefined)	-5.01% (inactive)
O=c1[nH]c2c(c(=O)n1Cc1ccccc1)CCC2	-1.53% (inactive)

SMILES	inhibition
Cc1cc2nc3c(=O)n(Cc4ccccc4)c(=O)[nH]c3nc2cc1N	9.26% (active)
C=CCn1c(=O)c(C(=O)Nc2ncccc2O)c(O)c2ccccc21	-5.49% (inactive)
Oc1c(Cl)cc(Cl)cc1/C=N/c1ncn[nH]1	11.9% (active)
CCc1ccccc1N(CC(=O)NCC1CCCO1)C(=O)CCC(=O)Nc1nccs1 (centres undefined)	-4.39% (inactive)
CC(=O)Nc1ccc(S(=O)(=O)N(C)c2nc3ccccc3nc2Cl)cc1	-0.55% (inactive)
Cc1cc(-c2ccc(C)c(S(=O)(=O)NC(C)Cc3ccco3)c2)on1 (centres undefined)	-1.25% (inactive)
COc1ccccc1C(=O)NNC(=O)CCN1C(=O)/C(=C\c2ccccc2)SC1=S	-0.96% (inactive)
CN(C)c1nc(-c2cccnc2)nc(-c2ccc(Cl)cc2)c1C#N	-2.58% (inactive)
CCOc1ccc(NC(=O)N2CC=C(n3c(=O)[nH]c4ccccc43)CC2)cc1	6.24% (active)
CSC1=N/C(=C\C=C\c2cccs2)C(=O)S1	12.2% (active)
CC(=O)c1ccc(N2CCN(C(=O)CCNC(=O)Cn3ccc4ccccc4c3=O)CC2)cc1	-0.18% (inactive)
c1ccc(-c2nccc(-c3ccc(-n4cnc5ccccc54)cc3)n2)nc1	15.8% (active)
COc1ccc(Cl)cc1NC(=O)CCS(=O)(=O)c1cc2c(cc1C)NC(=O)CO2	-3.94% (inactive)
CCOCCCNC(=S)Nc1ccc2nc(N3CCN(CC)CC3)cc(C)c2c1	-2% (inactive)
Cc1ccc2occ(/C=N/NC(=O)c3ccccc3C)c(=O)c2c1	4.69% (active)
O=S(=O)(Cc1cc(Cl)nc(-c2cccnc2)n1)c1ccccc1	0.12% (inactive)
O=C(N/N=C/c1c[nH]c2ccccc12)c1ccccc1O	-3.56% (inactive)
COC(=O)C1=C(C)NC2=C(C(=O)c3ccccc32)C1c1ccc(-c2ccc(C(=O)O)cc2)o1 (centres undefined)	21.7% (active)
Oc1ccc(Br)cc1C=Nc1ccc2[nH]ncc2c1	-1.06% (inactive)
Cc1cc(Cl)ccc1OCCCC(=O)Nc1cccc(-n2cnnn2)c1	-1.81% (inactive)

SMILES	inhibition
Cc1ccc(CNC(=O)C(=O)c2cn(CC(=O)N3CCOCC3)c3ccccc23)cc1	-2.82% (inactive)
CCn1c(=S)sc2c(=O)n(CC(=O)Nc3ccc(OC)cc3)c(C)nc21	-1.8% (inactive)
C=CCNC(=O)COc1coc(CN2CCN(Cc3ccccc3)CC2)cc1=O	2.52% (inactive)
COc1cccc(CSc2nc3nc(C)cc(C)n3n2)c1	-1.34% (inactive)
COc1ccc(C(=O)/C=C/Nc2ccccn2)cc1	5.05% (active)
Cc1cc(OCC(=O)NCC(O)c2ccccc2)c2c(C)c(C)c(=O)oc2c1 (centres undefined)	-1.48% (inactive)
CCOC(=O)C1=C(c2ccc(OC)cc2)C(=O)c2ccccc2C1=O	-1.49% (inactive)
COc1cc(NC(=O)c2ccc3c(c2)OCO3)ccc1NC(=O)c1cccs1	-2.83% (inactive)
O=C(O)c1ccc2c3c(cccc13)C(=O)N(OS(=O)(=O)c1ccccc1)C2=O	-1.83% (inactive)
C[n+]1ccc(/C=C/c2c[nH]c3ccccc23)cc1	11.3% (active)
COc1cc(OC)cc(-c2cc3nc(C4CCN(C(=O)OC(C)(C)C)CC4)cc(=O)n3[nH]2)c1	-4.79% (inactive)
Cc1cc(NC(=O)CSc2nnc(Nc3ccccc3F)s2)no1	-0.94% (inactive)
Cc1ccccc1NC(=O)CN1C(=O)N/C(=C\c2cccn2-c2cccc(C(=O)O)c2)C1=O	-2.07% (inactive)
FC(F)(F)C1CCCN(c2nsc3ccccc23)C1 (centres undefined)	-3.15% (inactive)
COCc1c(C(=O)N/N=C\c2cccnc2)nnn1-c1nonc1N	-2.01% (inactive)
O=C(N/N=C\c1cccnc1)c1cc(-c2ccccc2)nc2c(Cl)cccc12	-3.33% (inactive)
CCOC(=O)CC1C(=O)NCCN1c1nc2c(C)cccn2c(=O)c1/C=C1\SC(=S)N(C(C)CC)C1=O (centres undefined)	-2.03% (inactive)
O=C(Nc1ccccc1-c1nnn(CC(=O)N2CCCc3ccccc32)n1)c1cccc(Cl)c1	-0.16% (inactive)
CC(=O)Nc1ccc(S(=O)(=O)N2CCSCC2)cc1	-4.96% (inactive)
